Source: ChEMBL document CHEMBL4219168, “Design, synthesis, and evaluation of l-cystine diamides as l-cystine crystallization inhibitors for cystinuria” (Bioorg Med Chem Lett, 2018)
Active and inactive are the calls of the source. No cut-off for these calls is given here.

Key:
[1] = tested on: Cystine; assay: Inhibition of L-cystine crystallization assessed as increase in apparent aqueous solubility after 72 hrs by fluorescence assay
How it was run: (§1)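 Dose-response curves were run in supersaturated aqueous L-cystine, with apparent solubility read by fluorescence assay. EC2x is the effective concentration that doubles the apparent solubility of L-cystine in water. The ratio is the potency gain over the CDME control.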

[2] = tested on: Cystine; assay: Inhibition of L-cystine crystallization assessed as increase in apparent aqueous solubility at 2 to 10 uM after 72 hrs by fluorescence assay relative to CDME
[3] = tested on: Cystine; assay: Inhibition of L-cystine crystallization assessed as increase in apparent aqueous solubility at 2 to 10 uM after 72 hrs by fluorescence assay
How it was run: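 Supersaturated L-cystine in Millipore water was spiked 1:100 with 1 mM or 200 μM diamide stock, giving final 10 μM or 2 μM. Mixtures were held at 25 °C for 72 h. Apparent L-cystine solubility was then read with an in-house fluorescence assay. CDME served as positive control and water as blank.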

[4] = tested on: Cystine; assay: Inhibition of L-cystine crystallization assessed as increase in apparent aqueous solubility after 72 hrs by fluorescence assay relative to CDME; how it was run: as §1

| Structure (SMILES) | EC2 [1] | inhibition [2] | inhibition [3] | fold change (FC) [4] |
| --- | --- | --- | --- | --- |
| COC(=O)[C@@H](N)CSSC[C@H](N)C(=O)OC | 6.37 µM | – | – | – |
| CN[C@@H](CSSC[C@H](NC)C(=O)NC1CC1)C(=O)NC1CC1 | – | inactive | inactive | – |
| N[C@@H](CSSC[C@H](N)C(=O)NC1CC1)C(=O)NC1CC1 | 3.53 µM | – | – | 1.8 |
| CCN(CC)C(=O)[C@H](CSSC[C@H](NC)C(=O)N(CC)CC)NC | – | inactive | inactive | – |
| CN[C@@H](CSSC[C@H](NC)C(=O)N1CCCCC1)C(=O)N1CCCCC1 | – | inactive | inactive | – |
| CN[C@@H](CSSC[C@H](NC)C(=O)N(C)C)C(=O)N(C)C | – | inactive | inactive | – |
| CN[C@@H](CSSC[C@H](NC)C(=O)N1CCOCC1)C(=O)N1CCOCC1 | – | inactive | inactive | – |
| CN[C@@H](CSSC[C@H](NC)C(=O)NCCO)C(=O)NCCO | – | inactive | inactive | – |
| N[C@@H](CSSC[C@H](N)C(=O)NCCO)C(=O)NCCO | 2.02 µM | – | – | 3.2 |

The remaining lines, values ahead:

| EC2 [1] | inhibition [2] | inhibition [3] | fold change (FC) [4] | Structure (SMILES) |
| --- | --- | --- | --- | --- |
| 1.59 µM | – | – | 4 | N[C@@H](CSSC[C@H](N)C(=O)N1CCCCC1)C(=O)N1CCCCC1 |
| 0.26 µM | – | – | 24.5 | CN1CCN(C(=O)[C@@H](N)CSSC[C@H](N)C(=O)N2CCN(C)CC2)CC1 |
| 0.86 µM | – | – | 7.4 | N[C@@H](CSSC[C@H](N)C(=O)N1CCOCC1)C(=O)N1CCOCC1 |
| – | inactive | inactive | – | CN[C@@H](CSSC[C@H](NC)C(=O)N1CCCC1)C(=O)N1CCCC1 |
